From ChEMBL document CHEMBL1125686, “(Benzoylphenyl)piperidines: a new class of immunomodulators” (1991)

Assays:
Type in all cases: functional
Design in all cases: unit not given here
Mus musculus [1] = species: Mus musculus; test: Maximal proliferation induced in the presence of the mitogen-PHA ( stimulated blastogenesis) in Mice cells at a dose of 5 ug/mL
Summary of the method: (§1)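 Splenocytes from female DBA/2 mice, 6–9 weeks old; red cells lysed with cold 0.17 M NH₄Cl. Cells plated at 5 × 10⁶ cells/mL in RPMI 1640 with 5% FCS, with compound (5–80 μg/mL range) and Con A, PWM or PHA at a batch-optimized concentration. Cultured 72 h at 37 °C, 5% CO₂, with [³H]thymidine for the final 24 h, read by scintillation. Triplicate wells; mean ± SD of three cultures.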

Mus musculus [2] = test: Proliferation induced by the mitogen alone-Concanavalin A (control blastogenesis), in mice cells dosed at 5 ug/mL; summary of the method: as §1
Mus musculus [3] = species: Mus musculus; test: Proliferation induced by the mitogen alone-PHA (control blastogenesis), in Mice cells at a dose of 5 ug/mL; summary of the method: as §1
Mus musculus [4] = species: Mus musculus; test: Proliferation induced by the mitogen alone-PWM (control blastogenesis), in Mice cells at a dose of 10 ug/mL; summary of the method: as §1
Mus musculus [5] = species: Mus musculus; test: Maximal proliferation induced in the presence of the mitogen-PWM ( stimulated blastogenesis) in Mice cells at a dose of 10 ug/mL; summary of the method: as §1
Mus musculus [6] = test: Maximal proliferation induced in the presence of the mitogen-Concanavalin A (stimulated blastogenesis) in mice cells dosed at 5 ug/mL; summary of the method: as §1
Mus musculus [7] = species: Mus musculus; test: Maximal proliferation induced in the presence of the mitogen-PWM ( stimulated blastogenesis) in Mice cells at a dose of 40 ug/mL; summary of the method: as §1
Mus musculus [8] = species: Mus musculus; test: Proliferation induced by the mitogen alone-PWM (control blastogenesis), in Mice cells at a dose of 40 ug/mL
Summary of the method: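 Splenocytes from female DBA/2 mice aged 6–9 weeks, red cells lysed with cold 0.17 M NH4Cl, cultured at 5 × 10⁶ cells/mL in RPMI 1640 with 5% FCS. Pokeweed mitogen added at a batch-adjusted optimal level, 72 h at 37 °C, 5% CO2. [³H]thymidine pulse for the final 24 h, then scintillation counting. Triplicates; mean ± SD of three cultures.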

## CC1CCN(c2ccc(N)cc2C(=O)c2cccc(Cl)c2)CC1
Mus musculus [1]
  Proliferative response: 40.9
Mus musculus [2]
  Proliferative response: 316
Mus musculus [3]
  Proliferative response: 40.2
Mus musculus [4]
  Proliferative response: 102.8
Mus musculus [5]
  Proliferative response: 105
Mus musculus [6]
  Proliferative response: 343.8

## Cc1ccc(C(=O)c2cc(N)ccc2N2CCC(C)CC2)cc1
Mus musculus [7]
  Proliferative response: 48.9
Mus musculus [8]
  Proliferative response: 53.8
Mus musculus [2]
  Proliferative response: 179.7
Mus musculus [6]
  Proliferative response: 283.2

## Nc1ccc(N2CCC(O)CC2)c(C(=O)c2ccc(Cl)cc2)c1
Mus musculus [1]
  Proliferative response: 52.6
Mus musculus [2]
  Proliferative response: 374.8
Mus musculus [3]
  Proliferative response: 45
Mus musculus [4]
  Proliferative response: 107.9
Mus musculus [5]
  Proliferative response: 88.7
Mus musculus [6]
  Proliferative response: 281.1

## Cc1cccc(C(=O)c2cc(N)ccc2N2CCC(C)CC2)c1
Mus musculus [1]
  Proliferative response: 62.4
Mus musculus [2]
  Proliferative response: 389.9
Mus musculus [3]
  Proliferative response: 47.9
Mus musculus [4]
  Proliferative response: 98.8
Mus musculus [5]
  Proliferative response: 135.9
Mus musculus [6]
  Proliferative response: 414.1

## Nc1ccc(N2CCCCC2)c(C(=O)c2ccc(Cl)cc2)c1
Mus musculus [2]
  Proliferative response: 24.6
Mus musculus [4]
  Proliferative response: 47.7
Mus musculus [5]
  Proliferative response: 44.8
Mus musculus [6]
  Proliferative response: 21.3

## COc1ccc(C(=O)c2cc(N)ccc2N2CCC(C)CC2)cc1
Mus musculus [1]
  Proliferative response: 54.3
Mus musculus [2]
  Proliferative response: 322.1
Mus musculus [3]
  Proliferative response: 36.3
Mus musculus [4]
  Proliferative response: 103.3
Mus musculus [5]
  Proliferative response: 121.8
Mus musculus [6]
  Proliferative response: 363.6

## CC1CCN(c2ccc(N)cc2C(=O)c2ccccc2)CC1
Mus musculus [7]
  Proliferative response: 55.7
Mus musculus [8]
  Proliferative response: 48.9
Mus musculus [2]
  Proliferative response: 188.1
Mus musculus [6]
  Proliferative response: 167

## CC1CCN(c2ccccc2C(=O)c2ccccc2)CC1
Mus musculus [2]
  Proliferative response: 13.6
Mus musculus [4]
  Proliferative response: 15.1
Mus musculus [5]
  Proliferative response: 24.7
Mus musculus [6]
  Proliferative response: 9

## Nc1ccc(N2CCC(Cc3ccccc3)CC2)c(C(=O)c2ccc(Cl)cc2)c1
Mus musculus [1]
  Proliferative response: 35.1
Mus musculus [2]
  Proliferative response: 328
Mus musculus [3]
  Proliferative response: 27.4
Mus musculus [4]
  Proliferative response: 108.2
Mus musculus [5]
  Proliferative response: 79.5
Mus musculus [6]
  Proliferative response: 308

## CC1CCN(c2ccc(N)cc2C(=O)c2cccc(C(F)(F)F)c2)CC1
Mus musculus [1]
  Proliferative response: 36
Mus musculus [2]
  Proliferative response: 332
Mus musculus [3]
  Proliferative response: 34.3
Mus musculus [4]
  Proliferative response: 79
Mus musculus [5]
  Proliferative response: 79.9
Mus musculus [6]
  Proliferative response: 297.7

## CC1CCN(c2ccc(N)cc2C(=O)c2ccc(Cl)cc2Cl)CC1
Mus musculus [1]
  Proliferative response: 46.4
Mus musculus [2]
  Proliferative response: 280
Mus musculus [3]
  Proliferative response: 46.7
Mus musculus [4]
  Proliferative response: 105.5
Mus musculus [5]
  Proliferative response: 115.9
Mus musculus [6]
  Proliferative response: 246.2

## CNc1ccc(N2CCC(C)CC2)c(C(=O)c2ccc(Cl)cc2)c1
Mus musculus [2]
  Proliferative response: 18.2
Mus musculus [4]
  Proliferative response: 20.3
Mus musculus [5]
  Proliferative response: 19.5
Mus musculus [6]
  Proliferative response: 21.3

## CC1CCCN(c2ccc(N(C)C)cc2C(=O)c2ccc(Cl)cc2)C1 (stereo unspecified)
Mus musculus [2]
  Proliferative response: 17.6
Mus musculus [4]
  Proliferative response: 21.4
Mus musculus [5]
  Proliferative response: 18.6
Mus musculus [6]
  Proliferative response: 14.9

## CC1CCN(c2ccc([N+](=O)[O-])cc2C(=O)c2ccc(Cl)cc2)CC1
Mus musculus [7]
  Proliferative response: 42.7
Mus musculus [8]
  Proliferative response: 59.9
Mus musculus [2]
  Proliferative response: 160.9
Mus musculus [6]
  Proliferative response: 93.7

## CCC1CCN(c2ccc(N)cc2C(=O)c2ccc(Cl)cc2)CC1
Mus musculus [1]
  Proliferative response: 37.4
Mus musculus [2]
  Proliferative response: 319.5
Mus musculus [3]
  Proliferative response: 30.4
Mus musculus [4]
  Proliferative response: 88.7
Mus musculus [5]
  Proliferative response: 114.6
Mus musculus [6]
  Proliferative response: 348

## COc1ccc(C(=O)c2ccccc2N2CCC(C)CC2)cc1
Mus musculus [2]
  Proliferative response: 127.5
Mus musculus [4]
  Proliferative response: 20.8
Mus musculus [5]
  Proliferative response: 15.5
Mus musculus [6]
  Proliferative response: 165

## CC(C)(C)C1CCN(c2ccc(N)cc2C(=O)c2ccc(Cl)cc2)CC1
Mus musculus [1]
  Proliferative response: 55
Mus musculus [2]
  Proliferative response: 30.5
Mus musculus [3]
  Proliferative response: 59.1
Mus musculus [4]
  Proliferative response: 114.8
Mus musculus [5]
  Proliferative response: 137.5
Mus musculus [6]
  Proliferative response: 31.9
